Source: PubChem BioAssay (Johns Hopkins Ion Channel Center)
TRPC4 PAM = allosteric potentiators of mouse TRPC4 channel. AID 2227. HEK293 TRPC4beta/mu-opioid, DAMGO EC20, Fluo-4 Ca2+ flux; stronger effect = higher value. 310,000 tested, 0.42% active. B-score at 10 µM;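 active means B-score of calcium response area above 5 SD of library B-scores, with initial fluorescence ratio within 5 SD of library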;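 further: B-score of integrated fluorescence ratio over time as area under calcium response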
TRPC4 agonist = TRPC4 (mouse) channel activation. HEK293 TRPC4beta/mu-opioid, Fluo4 calcium fluorescence; stronger effect = higher value. AID 2237. 310,000 tested, 0.49% active. B-score at 10 µM. Q9QUQ5;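 active means B-score above 5 SD of library B-scores, and initial fluorescence ratio not above library mean plus 5 SD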;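 further: positive B-score marks a calcium rise read as TRPC4 activation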
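Assay system – TRPC4beta and mu-opioid receptor HEK293 stable cells · Measured by – Fluo4 fluorescence, kinetic · Schedule – dye loading 45 min room temperature, 110 s kinetic read · Read-out – B-scored integrated calcium fluorescence ratio · Controls – buffer and maximal DAMGO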
TRPC6 inhibitor = inhibitors of mouse TRPC6 channel | Q61143 | B-score at 10 µM | AID 2553 | 310,000 tested, 1.1% active | HEK293-TRPC6, membrane potential dye, ACh-evoked depolarization; stronger effect = lower value;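 active means B-score under library mean minus 3 SD, initial fluorescence not abnormally high, positive integrated signal ratio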;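 further: B-score derived from integrated fluorescence ratio over the kinetic read; more negative B-score means stronger inhibition of depolarization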
Target sequence (Q61143 whole entry, looked up): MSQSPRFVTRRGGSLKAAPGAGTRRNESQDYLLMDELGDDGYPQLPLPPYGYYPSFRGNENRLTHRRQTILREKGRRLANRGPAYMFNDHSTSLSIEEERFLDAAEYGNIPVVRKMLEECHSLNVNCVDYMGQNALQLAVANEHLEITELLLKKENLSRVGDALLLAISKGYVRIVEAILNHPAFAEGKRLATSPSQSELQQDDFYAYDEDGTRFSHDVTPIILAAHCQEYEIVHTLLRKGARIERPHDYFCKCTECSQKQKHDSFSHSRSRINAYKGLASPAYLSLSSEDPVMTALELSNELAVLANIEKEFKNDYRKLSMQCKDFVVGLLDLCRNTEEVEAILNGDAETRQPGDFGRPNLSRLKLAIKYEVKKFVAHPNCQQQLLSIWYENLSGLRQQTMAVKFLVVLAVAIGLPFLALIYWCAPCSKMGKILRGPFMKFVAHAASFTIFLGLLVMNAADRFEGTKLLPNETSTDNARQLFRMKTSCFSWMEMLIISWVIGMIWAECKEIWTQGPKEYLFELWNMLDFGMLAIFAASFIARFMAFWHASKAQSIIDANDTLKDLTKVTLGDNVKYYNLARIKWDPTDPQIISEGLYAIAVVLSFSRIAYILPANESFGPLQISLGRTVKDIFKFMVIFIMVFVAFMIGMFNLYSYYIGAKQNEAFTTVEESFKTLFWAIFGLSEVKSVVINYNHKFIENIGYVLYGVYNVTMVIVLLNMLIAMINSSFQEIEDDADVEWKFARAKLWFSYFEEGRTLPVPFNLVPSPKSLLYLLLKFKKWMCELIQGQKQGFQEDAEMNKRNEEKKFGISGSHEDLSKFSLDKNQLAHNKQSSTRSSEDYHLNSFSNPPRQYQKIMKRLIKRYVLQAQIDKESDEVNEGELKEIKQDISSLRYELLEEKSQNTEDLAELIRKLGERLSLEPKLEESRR
TRPC4 inh = blocks the mouse TRPC4 cation channel | 300,000 tested, 0.39% active | AID 2247 | HEK293 TRPC4beta/mu-opioid, DAMGO-evoked Fluo4 calcium flux; stronger effect = lower value | B-score at 10 µM | Q9QUQ5;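 active means B-score over 3 SD under the library average, no early fluorescence shift, positive overall ratio signal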
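Test system – stable TRPC4beta/mu-opioid receptor HEK293 cells · Probe or stimulus – DAMGO, a submaximal dose followed by a maximal one · Dosing – one concentration per compound · Signal – Fluo4 calcium fluorescence by kinetic imaging, 5 s 1 Hz baseline · Evaluation – per-well B score of integrated baseline-normalized Fluo4 ratio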
TRPC6 activator = mouse TRPC6 channel activation | HEK293-TRPC6 membrane potential dye fluorescence; stronger effect = higher value | B-score at 10 µM | Q61143 | AID 2550 | 310,000 tested, 0.13% active;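 active means B-score of the integrated fluorescence ratio above library mean plus 3 SD, and starting fluorescence ratio within library mean plus 5 SD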;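 further: higher score means more depolarization so channel activation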
TRPC4 sel inh 2 = mouse TRPC4 off-target activity of TRPC6 inhibitors, second screen. shares compounds with TRPC6 inhibitor. HEK293 TRPC4/MOR, membrane potential dye fluorescence; channel activated by saturating DAMGO dose. inhibition, % at 10 µM. 920 tested, 42% active. AID 2776;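 active means compounds whose fluorescence signal differed from control wells by over 3 SD, either direction, in both duplicate plates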
TRPC4 spec = mouse TRPC4 off-target activity of TRPC6 inhibitors; shares compounds with TRPC6 inhibitor; HEK293 TRPC4/mu-opioid, membrane potential fluorescence; activity change, negative = inhibition, % at 10 µM; 920 tested, 61% active;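 active means rise or fall in signal beyond 3 SD of buffer-only wells in both replicate plates, either sign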;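 further: integrated kinetic ratio of fluorescence range over baseline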
HEK293 MPD ctr 2-1 = parental HEK293 nonspecific activity of TRPC6 inhibitors, second screen. shares compounds with TRPC6 inhibitor. parental HEK293 membrane potential dye fluorescence; maximal acetylcholine challenge after compound addition. signal change vs control, % at 10 µM. 920 tested, 31% active;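 active means membrane potential signal moving either way by over 3 SD of the maximum-effect control, in both duplicate plates, meaning non-specific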
HEK293 MPD ctr-1 = counter-screen for TRPC6 inhibitors: effect in parental HEK293 cells; 920 tested, 60% active; membrane potential signal change, % at 10 µM; shares compounds with TRPC6 inhibitor; parental HEK293 membrane potential dye fluorescence;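 active means membrane potential signal shifting up or down by more than 3 SD of buffer-only wells, on both duplicate plates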
HEK293 MPD ctr-2 = counter-screen for TRPC6 modulators: effect in parental HEK293 cells; AID 488924; shares compounds with TRPC6 inhibitor; membrane potential signal change, % at 10 µM; membrane potential dye fluorescence; 2,400 tested, 51% active;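 active means membrane potential signal moves up or down beyond 5 SD from buffer-only wells, on both duplicate plates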
HEK293 MPD ctr 2-2 = second check of TRPC6 modulator effects in parental HEK293 cells; shares compounds with TRPC6 inhibitor; membrane potential dye fluorescence; after compound, maximal acetylcholine stimulation; inhibition, % at 10 µM; 2,400 tested, 14% active; AID 488926;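 active means membrane potential signal drops by more than 5 SD from the mean control signal, in both duplicate plates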;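 further: plate controls were acetylcholine ECmax control wells for no effect and buffer only wells for full effect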
TRPC4 ctr mod = mouse TRPC4 off-target activity of TRPC6 modulators; shares compounds with TRPC6 inhibitor; HEK293 TRPC4/mu-opioid, membrane potential fluorescence; percent change from control (negative = decrease, positive = increase), % at 10 µM; 2,400 tested, 69% active; AID 488927;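 active means membrane potential signal moved up or down beyond 5 SD of buffer control wells, in both duplicate plates, actives on both sides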;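 further: plate controls were assay buffer wells for no effect and DAMGO maximal-effect wells for full effect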
TRPC4/MOR inh 2 = second check of whether TRPC6 modulators also affect mouse TRPC4; inhibition, % at 10 µM; HEK293 TRPC4/mu-opioid, membrane potential dye fluorescence; stimulated with maximal-effect DAMGO; shares compounds with TRPC6 inhibitor; 2,400 tested, 55% active;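 active means drop in membrane potential signal beyond 5 SD of the control wells in both duplicate plates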;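 further: TRPC4 counter screen for TRPC6 hits run under conditions tuned for TRPC6 not TRPC4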
TRPC6 block conf = confirmation of mouse TRPC6 inhibitors; HEK293-TRPC6, membrane potential dye, ACh-evoked depolarization; 3,300 tested, 43% active; shares compounds with TRPC6 inhibitor; inhibition, % at 10 µM;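 active means fluorescence ratio falls more than 5 SD below the full-stimulation control mean, in both duplicate runs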;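 further: integrated fluorescence ratio of peak minus minimum over baseline after agonist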
TRPC6 act confirm = confirmation of mouse TRPC6 activators; shares compounds with TRPC6 inhibitor; HEK293-TRPC6 membrane potential dye fluorescence, FDSS; activation, % at 10 µM; 2,800 tested, 11% active; AID 488961;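 active means ratio signal rise beyond 5 SD above unstimulated control wells' mean, seen in both duplicate runs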;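 further: plate controls were buffer EC0 wells for no effect and acetylcholine ECmax response for full effect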
Starred values were filed as active, the others as inactive; i = inactive; / = no result given; + = active, no number. An excerpt weighted towards active compounds, which were near 2.3% of everything screened.

SMILES	TRPC4 PAM	TRPC4 agonist	TRPC6 inhibitor	TRPC4 inh	TRPC6 activator	HEK293 MPD ctr-2	HEK293 MPD ctr 2-2	TRPC4 ctr mod	TRPC4/MOR inh 2	TRPC6 block conf	TRPC6 act confirm	others
COc1ccc(OCC(=O)NC2CCCN(Cc3ccc(Cl)cc3)C2)cc1 (stereo not drawn)	15*	i	-6.2*	i	i	116%*	i	24%*	i	50%*	/
CCN1C(=O)/C(=C/c2ccc(N3CCCC3)cc2)NC1=S	i	i	i	i	30*	359%*	i	235%*	i	i	44%*
COC(=O)c1sc(-c2ccc(Cl)cc2)cc1NC(=O)c1ccccc1C(=O)O	i	i	i	i	i	/	/	/	/	/	/
Oc1c(C=C2N=c3ccccc3=N2)sc(=S)n1-c1ccccc1	i	i	i	i	i	/	/	/	/	/	/
CC(C)NC(=O)c1sc(=S)n2c1[nH]c(=O)c1ccc(C(=O)NCCc3ccc(Cl)cc3)cc12	i	i	i	i	i	/	/	/	/	/	/
OC1(c2cccs2)CN(c2ccc(Br)cc2)C2=[N+]1CCCS2 (stereo not drawn)	i	i	i	i	i	/	/	/	/	/	/
CC1=Nc2ccccc2/C1=C/c1sc(=S)n(-c2cccc(C(=O)O)c2)c1O	11*	44*	i	i	56*	+	i	212%*	i	i	314%*
N#Cc1c2n(c(=S)n(-c3ccccn3)c1=O)CCCCC2	i	i	i	i	i	/	/	/	/	/	/
C/C(=N\Nc1ccc2nncn2n1)c1ccccn1	i	i	-7.4*	i	i	/	/	/	/	84%*	i	TRPC4 sel inh 2=71%*;TRPC4 spec=-36%*;HEK293 MPD ctr 2-1=i;HEK293 MPD ctr-1=-522%*
C/C(=N\NC(=O)C(O)c1ccccc1)c1ccc(Br)s1 (stereo not drawn)	i	i	i	i	i	/	/	/	/	/	/
O=C(CNCc1ccccc1)NC1C2CC3CC(C2)CC1C3 (stereo not drawn)	i	i	-5.8*	i	i	i	i	9.0%*	36%*	60%*	/
COc1ccc2[nH]c3c(c2c1)CCNC3C1CC=C(C)CC1 (stereo not drawn)	i	i	-6.3*	i	i	i	i	i	56%*	36%*	i
CCN(CC)CCn1nc2c3c(cccc3c1=O)-c1ccccc1-2	i	i	-5.8*	i	i	-78%*	i	-18%*	55%*	40%*	i
Cc1cccc(C(=O)NCC(c2ccco2)N(C)C)c1 (stereo not drawn)	i	i	i	i	i	/	/	/	/	/	/
OC(C#CCN1CCCC1)(c1ccccc1)c1ccccc1	i	i	-8.7*	i	i	/	/	/	/	66%*	/	TRPC4 sel inh 2=i;TRPC4 spec=2.5%*;HEK293 MPD ctr 2-1=-14%*;HEK293 MPD ctr-1=5.6%*
CCN1CCN(c2nc3ccccc3nc2C(C#N)C(=O)OCc2ccccc2)CC1 (stereo not drawn)	i	i	-7.3*	i	i	/	/	/	/	i	i	TRPC4 sel inh 2=40%*;TRPC4 spec=-19%*;HEK293 MPD ctr 2-1=i;HEK293 MPD ctr-1=-200%*
CN(C)C(N)=NCCC[C@H](N)C(=O)O	i	i	i	i	i	/	/	/	/	/	/
C=CCn1c(=N)c(C(=O)NCCCOC)cc2c(=O)n3cccc(C)c3nc21	i	i	-5.2*	i	i	226%*	83%*	40%*	i	i	/
CCCC1(C(=O)OC)NC(c2ccc(OC)cc2OC)C2C(=O)N(c3cccc(C(C)=O)c3)C(=O)C21 (stereo not drawn)	i	i	i	i	i	/	/	/	/	/	/
Cc1cccc(NCC(=O)N/N=C\c2c[nH]c3ccccc23)c1	i	i	-5.8*	i	i	-63%*	i	-20%*	40%*	38%*	i
O=C(NCCCn1ccnc1)C1c2ccccc2Oc2ccccc21	i	i	-6*	i	i	i	i	32%*	i	i	i
CCN1C(=O)/C(=C/C=C2\N(CC)c3cc(S(=O)(=O)N(C)C)ccc3N2c2ccccc2)SC1=S	20*	i	i	i	16*	366%*	i	87%*	i	i	i
C/C(=N\Nc1nc(-c2ccccn2)nc2ccccc12)c1ccc(F)cc1	i	i	i	i	i	/	/	/	/	/	/
CCn1ccnc1CN(C)C(=O)c1cc(COc2ccccc2SC)on1	i	i	-7.5*	i	i	/	/	/	/	i	/	TRPC4 sel inh 2=i;TRPC4 spec=4.0%*;HEK293 MPD ctr 2-1=i;HEK293 MPD ctr-1=7.0%*
CCCCN(CCCC)c1nc(OC)nc(-n2nnc(C(C)=O)c2C)n1	i	i	i	i	11*	240%*	i	57%*	i	i	96%*
